Results collected from several papers.
Protocols differ between the studies behind these lines.
Cell line: HepG2
Read-out: cell growth or viability

With `CN[C@@H]1C[C@H]2O[C@@](C)([C@@H]1OC)n1c3ccccc3c3c4c(c5c6ccccc6n2c5c31)C(=O)NC4` the IC50 was 0.0383 µM.
For `C#CCn1c(C(=O)/C=C/c2ccc(F)cc2)nc2ccccc21`, the IC50 was 1.72 µM (LDH; 48 h).
For `Fc1ccc2c(-c3nc(Cc4ccccc4)cs3)nn(Cc3ccc(Cl)cc3Cl)c2c1`, the IC50 was 25.1 µM (48 h).
With `Nc1c(C(=O)Nc2cccnc2)sc2nc(-c3ccccc3)cc(C(F)(F)F)c12` the IC50 was greater than 100 µM (72 h).
For `CC1=C(O)C(=O)C=C2C1=CC=C1[C@@]2(C)CC[C@@]2(C)[C@@H]3C[C@](C)(C(=O)O)CC[C@]3(C)CC[C@]12C`, the IC50 was 2.53 µM (CCK-8; 24 h).
`N=C(CC(O)c1cc2c(F)cc(F)cc2c2cc(C(F)(F)F)ccc12)Nc1ccccc1I` (centres unmarked) gave an IC50 of 160 µM (neutral red; 24 h).
The IC50 of `COc1ccc(-c2cc(C(F)(F)F)c3c(N)c(C(=O)N4CCCC4)sc3n2)cc1` is reported as greater than 50 µM (72 h).
`N=C(CC(O)c1cc2c(F)cc(F)cc2c2cc(C(F)(F)F)ccc12)Nc1ccc(-c2ccc(F)cc2)cc1` (centres unmarked) has an IC50 of 10.5 µM (neutral red; 24 h).
The IC50 of `Nc1c(C(=O)N2CC(F)(F)C2)sc2ncccc12` is reported as greater than 100 µM (72 h).
`COc1cc(NC(=N)CC(O)c2cc3c(F)cc(F)cc3c3cc(C(F)(F)F)ccc23)ccc1Br` (centres unmarked) gave an IC50 of 15.3 µM (neutral red; 24 h).
For `CC(C)=CCC[C@](C)(O)[C@H]1CC[C@]2(C)[C@@H]1[C@H](O)C[C@@H]1[C@@]3(C)CC[C@H](O)C(C)(C)[C@@H]3[C@@H](O[C@@H]3O[C@H](CO)[C@@H](O)[C@H](O)[C@H]3O)C[C@]12C`, the IC50 was 32 µM (CCK-8; 24 h).
